# Source: PubChem BioAssay
# A selection: hits, their analogues and other compounds. The true share with any hit is near 2.4%.
# S1P4 ag: agonists of human S1P4 receptor; O95977; S1P4-expressing cell line, agonist reporter assay; activation, % at 4.98 µM; 0.35% of 220,000 active; in the data active = activation above about 11%;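 note: 0% = DMSO vehicle and 100% = reference agonist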
# S1P4 antag: blocks the human S1P4 receptor | S1P4-expressing cells, antagonist mode, reporter read-out | inhibition, % at 4.98 µM | 0.26% of 220,000 active | AID 1510; in the data active = inhibition above about 29%;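 note: 0% = wells stimulated with agonist and 100% = vehicle wells without agonist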
# NPY1 pot ag: potentiates or activates human NPY-Y1 receptor | P25929 | NPY-Y1 expressing cells, potentiator/agonist activation | activation, % at 3.6 µM | 0.37% of 220,000 active | AID 1304; in the data active = activation above about 33%, passing the limit was not always enough;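 note: cells stimulated with NPY at EC10 then isoproterenol at EC100; 0% = low agonist plus stimulus and 100% = saturating agonist plus stimulus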
# Target sequence (P25929 whole entry, looked up): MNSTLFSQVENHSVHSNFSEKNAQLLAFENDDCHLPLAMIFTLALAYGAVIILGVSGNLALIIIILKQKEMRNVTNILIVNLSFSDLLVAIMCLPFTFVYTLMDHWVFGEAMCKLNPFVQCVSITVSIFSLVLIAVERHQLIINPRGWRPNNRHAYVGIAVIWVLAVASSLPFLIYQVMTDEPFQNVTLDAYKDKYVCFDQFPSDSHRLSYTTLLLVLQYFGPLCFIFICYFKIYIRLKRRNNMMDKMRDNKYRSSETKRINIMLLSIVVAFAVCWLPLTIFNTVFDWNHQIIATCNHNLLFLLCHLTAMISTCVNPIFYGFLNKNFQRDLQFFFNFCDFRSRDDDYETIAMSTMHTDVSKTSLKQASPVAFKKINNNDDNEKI
# NPY Y2 blocker: antagonists of human neuropeptide Y receptor Y2; inhibition, % at 2.7 µM; 0.99% of 140,000 active; NPY-Y2 expressing cells, antagonist mode; P49146;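 note: 0% = vehicle with agonist challenge and 100% = reference antagonist with challenge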
# NPY Y1 blocker: NPY-Y1 (human) receptor antagonism; HEK293-CNG Y1 cells, membrane potential fluorescence; NPY at EC95, then isoproterenol; 1% of 200,000 active; inhibition, % at 3.6 µM; P25929;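 active = inhibition above the campaign mean inhibition of all tested compounds plus 3 SD, cut at about 20% in these data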;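 note: 0% = DMSO wells given NPY plus isoproterenol and 100% = isoproterenol alone without NPY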
#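 Assay system: HEK293 Y1/CNG channel cell line; Doses: single compound dose of 3.6 µM, 0.4% DMSO; Timing: dye 3 h, compound 60 min room temperature, stimulation 45 min; Technique: Membrane-potential fluorescent dye readout; Measure: % inhibition of NPY effect.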
# NPY-Y2 PAM-ag: potentiates or activates human NPY-Y2 receptor; P49146; cells expressing NPY-Y2, potentiator/agonist read-out; activation, % at 3.6 µM; 0.45% of 220,000 active; in the data active = activation above about 27%;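 note: cells stimulated with NPY near EC25 plus isoproterenol at EC100; 0% = vehicle plus submaximal agonist and 100% = vehicle plus saturating agonist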
# NPY1 antag conf: confirmation of human neuropeptide Y receptor Y1 antagonists. inhibition, % at 3.6 µM. AID 1254. shares compounds with NPY Y1 blocker. HEK293-CNG NPY-Y1, membrane potential fluorescence, cAMP; NPY challenge against isoproterenol-raised cAMP. 21% of 1,200 active; in the data active = inhibition above about 20%;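 note: 0% = vehicle with agonist plus stimulus and 100% = stimulus alone without agonist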
# NPY2 antag ctr: antagonizes human NPY-Y2, counter-screen to NPY-Y1 antagonists; 28% of 1,200 active; shares compounds with NPY Y1 blocker; AID 1255; HEK293 NPY-Y2 CNG membrane potential fluorescence, antagonism; cells given NPY, then isoproterenol; inhibition, % at 3.6 µM;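 note: 0% = DMSO with agonist challenge and 100% = reference antagonist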
# Numbers without * were called inactive; . = not tested or not shown. Cut-off read from the data, not from the text of the source, unless noted: active = inhibition above about 17%; inactive = the rest.
SMILES,S1P4 ag,S1P4 antag,NPY1 pot ag,NPY Y2 blocker,NPY Y1 blocker,NPY-Y2 PAM-ag,NPY1 antag conf,NPY2 antag ctr
Cc1ccc(NC(=O)CCC(=O)NNC(=S)Nc2ccccc2)c(C)c1,2,1,11,.,3,3,.,.
O=C1N(Cc2cccc(Cl)c2)C[C@@H]2C[C@@H](c3ccc4nonc4c3)N3CCC[C@@]123,0,14,-5,.,24*,-16,10,9
COc1cccc(Oc2cn[nH]c2-c2ccc(O)cc2O)c1,1,-10,-22,7,153*,15,61*,4
CCN(CC(O)COc1ccc(OCC(O)CN(CC)C2CCCCC2)cc1)C1CCCCC1 (configuration not stated),1,-15,-53,10,22*,-11,6,32*
O=C(O)c1cc2c(ccc3ccccc32)o1,0,-10,-30,14,32*,-21,13,15
COc1ccccc1NS(=O)(=O)c1cc(NC(=S)Nc2cc(C)cc(C)c2)ccc1Cl,-1,-23,-19,0,0,-2,.,.
O=C(CCCCN1CCCCC1)c1ccc2c(c1)Cc1ccccc1-2,0,-9,-45,.,24*,-23,19,7
O=C(COc1ccc(Cl)cc1)Nc1nnc(C2=COCCO2)o1,0,-4,-19,.,22*,-32,10,7
CN(C)C(=O)C1C2NC(=S)N(c3ccccc3)C1(C)Oc1ccccc12 (configuration not stated),-2,3,2,.,-1,1,.,.
CCOc1ccc(-n2c(-c3ccccc3)c[n+]3c2CCCCC3)cc1,0,-16,-36,15,24*,12,14,17*
CCc1cccc(NC(=O)C(NC(=O)C2CCCCC2)C(C)C)c1 (configuration not stated),1,-23,2,.,5,-9,.,.
CC1Cc2ccccc2N1C(=O)c1cc2sccc2n1Cc1ccc(F)cc1 (configuration not stated),-1,-6,-39,11,20*,-12,8,15
COc1ccccc1CN(Cc1cc2cc(C)ccc2[nH]c1=O)Cc1nnnn1Cc1ccco1,2,3,-18,15,33*,-9,21*,10
O=C(NN=C1CCCCC1)c1ccccc1OCc1ccc(F)cc1,0,-7,-52,5,30*,-44,-2,3
Cc1nc(N2CCN(S(=O)(=O)c3ccc(F)cc3)CC2)c2c(-c3cccs3)csc2n1,-3,-8,-18,.,9,-8,.,.
COc1ccc(CC(=O)Nc2c3c(nn2-c2cccc(Cl)c2)CS(=O)(=O)C3)cc1,-2,-12,6,8,14,6,.,.
COc1ccc(Nc2ccc(C(=O)O)cc2[N+](=O)[O-])cc1,1,-18,-21,6,22*,3,4,9
CN(C)S(=O)(=O)c1ccc(Cl)c(NC(=O)COC(=O)c2cc(-c3ccccc3)nc3ccccc23)c1,4,11,-28,1,-1,-18,.,.
Cc1ccccc1OCC(=O)NNC(=O)CCc1ccccc1,0,-14,-7,.,11,-5,.,.
Cc1ccn2c(NC(=O)C(C)(C)Oc3ccc(Cl)cc3)c(-c3cccs3)nc2c1,0,-30,-49,16,17,-17,.,.
O=C1CCC(/C=C/c2ccccc2)=NN1Cc1ccccc1Cl,2,-4,1,2,4,-7,.,.
Cc1cccc(C(C)(C)C)c1OCCCCN1CCCC1,-2,-5,-23,9,21*,-17,10,15
N#Cc1ccc(CSc2nnc(-c3ccncc3)o2)cc1,-2,-8,1,.,5,6,.,.
Cc1cc(C)c(OCC(=O)Nc2nnc(-c3ccco3)o2)c(C)c1,1,5,-17,.,31*,-10,10,11
O=C(COC(=O)CSc1ccc2ccccc2c1Br)NC1CC1,2,-11,-38,.,25*,-31,15,12
SMILES,S1P4 ag,S1P4 antag,NPY1 pot ag,NPY Y2 blocker,NPY Y1 blocker,NPY-Y2 PAM-ag,NPY1 antag conf,NPY2 antag ctr
OC1CCCN(Cc2ccc3ccc4cccc5ccc2c3c45)C1 (configuration not stated),0,-8,-35,11,25*,-18,10,17*
COc1ccc(CN(CC2CCCO2)C(=O)c2cc3ccccc3oc2=O)cc1 (configuration not stated),1,-8,3,.,37*,5,0,1
CCN(CC)S(=O)(=O)c1ccc(N2CCN(c3cccc(OC)c3)CC2)c([N+](=O)[O-])c1,3,-4,-21,1,6,6,.,.
COC(=O)c1ccccc1NC(=O)Cn1cc2c(n1)CCC(C)C2 (configuration not stated),0,-7,-9,6,6,-11,.,.
Cc1ccc(S(=O)(=O)N(CC(=O)NCCC2=CCCCC2)Cc2ccccc2)cc1,2,3,-10,10,21*,-12,-1,4
COC(=O)[C@@]1(Cc2ccc(F)cc2)[C@H]2c3cc(C(=O)N4CCCC4)n(Cc4ccc(C(F)(F)F)nc4)c3C[C@H]2CN1C(=O)c1ccccc1,1,8,-9,16,28*,-3,28*,9
COc1ccccc1CN1C[C@@H]2C[C@@H](C3=Cc4cc(Cl)ccc4OC3)N3CCC[C@@]23C1=O,0,-17,-18,.,24*,-19,19,13
CCCC(C)C(=O)Nc1nc(C)c(-c2csc(Nc3ccccc3OC)n2)s1 (configuration not stated),0,-13,2,9,24*,-14,13,6
COc1ccc(-c2nnc(SCc3ccccc3)n2N)cc1,1,1,3,0,1,-29,.,.
Cc1ccc(S(=O)(=O)Cn2nnnc2C(C(C)C)N2CCSCC2)cc1 (configuration not stated),0,6,14,0,21*,3,0,2
c1ccc(CN2CCN(CCOCCOc3ccc4c(c3)CCC4)CC2)cc1,-1,-5,-10,.,1,-5,.,.
COc1ccccc1CNC(=O)c1cccc2c1C(=O)N(Cc1cccnc1)C2,0,-22,2,.,-2,6,.,.
COc1cc2c(cc1OC)C(c1cccs1)N(C(=S)NC(C)C)CC2 (configuration not stated),0,-1,-12,.,30*,-12,10,5
C=CCn1c(O)c(C=Nc2ccc(CN3CCCCC3)cc2)c(=O)[nH]c1=S,0,-18,-6,.,.,-9,.,.
CC(C)(C)n1nnnc1C(c1ccc(C(F)(F)F)cc1)N(Cc1ccccc1)Cc1ccco1 (configuration not stated),0,-10,-4,7,47*,-5,29*,11
CCOc1ccc(CNCCNC(=O)c2nonc2N)cc1,0,-12,-8,.,2,-2,.,.
O=C1c2ccccc2CC1(Cc1ccccc1)Cc1ccccc1,0,3,-32,9,7,-18,.,.
